Screening data from PubChem BioAssay.
MPTP block: mitochondrial permeability transition pore inhibitors, primary screen, biochemical, isolated mouse mitochondria, absorbance; inhibition, % at 10 µM; hit rate 1.4% among 360,000; Ca2+ swelling absorbance, 30 min;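 active = inhibition of 50% or more, scaled per plate between neutral and stimulator controls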
GRIN3A LBD mod: binders of NR3A ligand-binding domain, primary screen, biophysical, differential scanning fluorimetry, uHTS; Glutamate receptor ionotropic, NMDA 3A (GRIN3A) ligand-binding domain; NR3A LBD differential scanning fluorimetry, Tm shift; 0% = protein alone, 100% = glycine-bound protein; Tm shift relative to glycine control, % at 25 µM; hit rate 2.5% among 340,000;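 active = melting temperature shift of at least 10% of the positive control shift, at one fixed dose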
aDG glyco up: activators of alpha-DG glycosylation, primary screen, uHTS, Pro5-aDG cells, AlphaScreen; activation, % at 10 µM; alpha-DG glycosylation AlphaScreen (IIH6); 0% Pro5, 100% B10-LARGE cell signal; hit rate 0.22% among 360,000; AID 624168, 2012;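 active = activation of at least 8% versus controls, or a plate z-score of at least 8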;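 also: Pro5 are CHO cells carrying HIG-tagged alpha-DG that lacks glycosylation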
procasp7 counter: procaspase-7 activators, primary screen, counter-screen for procaspase-3 activator project, biochemical, absorbance, HTS, human | recombinant procaspase-7, Ac-DEVD-pNA absorbance 405 nm; D23A/D198A/D206A triple mutant, cannot self-cleave; scale: DMSO 0, 5 µM enzyme 100 | Caspase-7 (Homo sapiens), P55210 | activation, % at 8.5 µM | hit rate 0.093% among 330,000;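 active = percent activation above the screen-wide mean plus 3 SD, cut at about 25% in these data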
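Assay system: Uncleavable procaspase-7 mutant enzyme | Input: 2 µM procaspase-7 mutant as dispensed | Timing: 1 h compound preincubation, 2 h substrate cleavage, 25 °C | Repeats: One well per compound | Control set: DMSO wells as 0%, DMSO with 5 µM added PC-7 as 100% | Technique: Epi-absorbance of released pNA at 405 nm, two timepoints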
proCasp3 act: activators of human procaspase-3 D3A mutant, primary screen, biochemical, absorbance, PC-3 D3A mutant, single concentration | recombinant procaspase-3 D3A, Ac-DEVD-pNA absorbance 405 nm | activation, % at 8.5 µM | hit rate 0.11% among 330,000 | AID 463141, 2010;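 active = activation above the mean of all tested compounds plus 3 SD, cut at about 21% in these data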
Target sequence (P42574 whole entry D9A/D28A/D175A): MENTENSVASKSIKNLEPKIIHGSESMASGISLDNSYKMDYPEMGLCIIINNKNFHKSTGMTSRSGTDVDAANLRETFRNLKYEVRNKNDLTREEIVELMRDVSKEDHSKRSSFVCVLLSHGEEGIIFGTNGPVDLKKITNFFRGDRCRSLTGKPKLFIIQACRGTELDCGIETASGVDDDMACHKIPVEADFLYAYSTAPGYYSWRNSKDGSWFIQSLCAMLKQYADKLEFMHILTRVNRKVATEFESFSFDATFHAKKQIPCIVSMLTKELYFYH
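Assay system – Procaspase-3 D3A mutant, all three cleavage aspartates alanine · Controls – DMSO-only low control, 5 µM PC-3 D3A high control · Schedule – 1 h compound preincubation, 2 h substrate hydrolysis at 25 °C · Signal – 405 nm absorbance of p-nitroaniline, reads at 0 and 120 min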
Large screens that a line does not name were inactive. Compounds with a hit are over-represented: about 3.7% of the library has one in this group of screens.

CCCCn1c(NC(=O)CC)c(C#N)c2nc3ccccc3nc21	none
CCn1c(SCC(=O)Nc2ccc(C(C)=O)cc2)nc2c([nH]c3ccccc32)c1=O	GRIN3A LBD mod 14
CCn1c(=O)n(CC(=O)NCc2ccco2)c(=O)c2ccccc21	GRIN3A LBD mod 11
O=c1ncccn1C1OC(CO)C(O)C1O (stereo unspecified)	none (no result: GRIN3A LBD mod, procasp7 counter, proCasp3 act)
Cc1ccc(Nc2nc(-c3cccs3)cs2)nc1	GRIN3A LBD mod 24
CN(C)S(=O)(=O)c1cccc(C(=O)NCCOC(=O)c2cc(F)c(F)cc2Cl)c1	none
C[C@@H]1CN([C@H](C)CO)C(=O)CCCn2cc(nn2)CO[C@H]1CN(C)C(=O)Nc1ccccc1C(F)(F)F	none (no result: GRIN3A LBD mod, procasp7 counter, proCasp3 act)
CCOC(=O)CC1C(=O)NCCN1C(=S)NC(=O)c1ccc(C)c(Br)c1 (stereo unspecified)	none (no result: GRIN3A LBD mod, procasp7 counter, proCasp3 act)
Cc1ccc(N=Nc2c(N)nn3c(C)cc(C)nc23)cc1	none
Cc1ccc(Nc2nnc(SCC(=O)Nc3ncc(S(=O)(=O)c4ccc([N+](=O)[O-])cc4)s3)s2)cc1	GRIN3A LBD mod 16.0
COc1ccccc1NC(=O)c1ccc(NS(=O)(=O)c2ccc(F)c(Cl)c2)cc1	GRIN3A LBD mod 11.3
COc1cccc(-c2cnc3c(NC(C)=O)cc(-c4ccc(C(=O)N5CCOCC5)cc4)cn23)c1	none (no result: GRIN3A LBD mod, procasp7 counter, proCasp3 act)
CCn1nc(C(=O)OC(C(=O)c2c[nH]c3ccccc23)c2ccccc2)c2ccccc2c1=O (stereo unspecified)	GRIN3A LBD mod 19.6
N#C/C(=C\c1ccc(-c2cccc([N+](=O)[O-])c2)o1)C(=O)Nc1nc(-c2cccs2)cs1	GRIN3A LBD mod 11.4
CC(C)CN(C(=O)CN1C(=O)NC(c2ccccc2)(c2ccccc2)C1=O)C1CCS(=O)(=O)C1 (stereo unspecified)	none
Oc1cccc(-c2nc3ccc4ccccc4c3c3c2CCC3)c1	GRIN3A LBD mod 12
CC(OC(=O)[C@@H]1CCCN1C(=O)c1cccs1)C(=O)Nc1cccc([N+](=O)[O-])c1 (stereo partly specified)	none
COc1cc(/C=N/NC(=O)c2ccncc2)ccc1OCC(=O)Nc1ccc(C)c(C)c1	GRIN3A LBD mod 12
CN(CCC#N)C(=O)COC(=O)c1c2c(nc3ccccc13)/C(=C\c1ccco1)CC2	none (no result: procasp7 counter, proCasp3 act)
N#Cc1c(NC(=O)CSc2nc(-c3ccccc3)cc(C(F)(F)F)n2)sc2c1CCC2	none
COc1ccc(OC)c2c(C)c(C)[nH]c12	GRIN3A LBD mod 10.3
O=C(CCc1nc(-c2ccccc2F)no1)NCCN1CCOCC1	GRIN3A LBD mod 14
O=C(COc1ccc2ccccc2c1)N1CCN(C(=O)c2cccnc2)CC1	none
O=C(N/N=C/c1cccc([N+](=O)[O-])c1)c1cc(-c2ccc3c4c(cccc24)CC3)n[nH]1	GRIN3A LBD mod 18
CN(C)S(=O)(=O)c1ccc(N2CCCC2)c(C(=O)NNC(=O)COc2cccc(F)c2)c1	none
Cc1ccc(C(=O)O)cc1-c1ccc(C=C2C(=O)c3ccccc3C2=O)o1	GRIN3A LBD mod 10
CC(C)(C)c1ccc(C(=O)N2CCC2(C)C(=O)NCC(F)(F)F)cc1 (stereo unspecified)	none (no result: GRIN3A LBD mod, procasp7 counter, proCasp3 act)
CC1(C(=O)NS(=O)(=O)c2ccc3c(c2)CCO3)CCN1C(=O)C1(c2ccc(Cl)cc2)CC1 (stereo unspecified)	none (no result: GRIN3A LBD mod, procasp7 counter, proCasp3 act)
CCN(C[C@H]1N[C@@](C)(C(=O)OC)[C@H]2C(=O)N(Cc3ccccc3)C(=O)[C@@H]12)C(=O)NC(C)C	GRIN3A LBD mod 14.0
Cc1cc(C)cc(-n2c3ccc(NC(=S)NC4CCCCC4)cc3c(=O)n2C)c1	none (no result: GRIN3A LBD mod, procasp7 counter, proCasp3 act)
Cc1ccc(-c2csc3nc(SCC(=O)N(C)C)n(Cc4ccccc4)c(=O)c23)cc1	none
C=CCC[C@@H](CCCCC)OC(=O)/C=C/[C@H](O)[C@@H](O)C[C@H](O)CC=C	none (no result: GRIN3A LBD mod, procasp7 counter, proCasp3 act)
Cc1ccnc(NC(=O)c2cc([N+](=O)[O-])cc([N+](=O)[O-])c2)c1	none
Oc1ccc(C[C@H]2CNC(=S)N2CC2CCCN2C[C@H](Cc2ccc(O)cc2)N2C[C@H](Cc3ccccc3)N(CCc3ccccc3)C2=S)cc1 (stereo partly specified)	GRIN3A LBD mod 12 (no result: procasp7 counter, proCasp3 act)
Fc1ccc(N/N=C/c2ccncc2)c(F)c1	GRIN3A LBD mod 23
O=C(N/N=C/c1ccc(-c2cccc([N+](=O)[O-])c2)o1)[C@H]1C[C@@H]1c1ccccc1	GRIN3A LBD mod 14.8
